Reference: ChEMBL document CHEMBL4002606, “Discovery of FZU-03,010 as a self-assembling anticancer amphiphile for acute myeloid leukemia” (Bioorg Med Chem Lett, 2017)

Key:
HL-60 [1] = test: Induction of apoptosis in human HL60 cells assessed as early apoptotic cells at 2 uM after 24 hrs by Annexin V-PE/7AAD staining based flow cytometry (reference value: 4.42%); assay type: functional
HL-60 [2] = test: Growth inhibition of human HL60 cells at 1.25 uM after 48 hrs by MTT assay relative to control; assay type: functional; details: HL-60, 48 h, read-out: GI
HL-60 [3] = test: Induction of apoptosis in human HL60 cells assessed as live cells at 2 uM after 24 hrs by Annexin V-PE/7AAD staining based flow cytometry (reference value: 90.9%); assay type: functional
HL-60 [4] = test: Growth inhibition of human HL60 cells at 40 uM after 48 hrs by MTT assay relative to control; assay type: functional; details: HL-60, 48 h, read-out: GI
HL-60 [5] = test: Growth inhibition of human HL60 cells at 2.5 uM after 48 hrs by MTT assay relative to control; assay type: functional; details: HL-60, 48 h, read-out: GI
HL-60 [6] = test: Growth inhibition of human HL60 cells after 48 hrs by MTT assay; assay type: functional, cell-based; details: HL-60, 48 h
Outline: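 HL-60 human promyelocytic leukemia cells; proliferation inhibition of the cells measured and reported as IC50; values are mean ± SE of at least three independent experiments.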

HL-60 [7] = test: Growth inhibition of human HL60 cells at 20 uM after 48 hrs by MTT assay relative to control; assay type: functional; details: HL-60, 48 h, read-out: GI
HL-60 [8] = test: Induction of apoptosis in human HL60 cells assessed as necrotic cells at 2 uM after 24 hrs by Annexin V-PE/7AAD staining based flow cytometry (reference value: 1.08%); assay type: functional
HL-60 [9] = test: Growth inhibition of human HL60 cells at 10 uM after 48 hrs by MTT assay relative to control; assay type: functional; details: HL-60, 48 h, read-out: GI
HL-60 [10] = test: Growth inhibition of human HL60 cells at 0.63 uM after 48 hrs by MTT assay relative to control; assay type: functional; details: HL-60, 48 h, read-out: GI
HL-60 [11] = test: Growth inhibition of human HL60 cells at 5 uM after 48 hrs by MTT assay relative to control; assay type: functional; details: HL-60, 48 h, read-out: GI
HL-60 [12] = test: Induction of apoptosis in human HL60 cells assessed as late apoptotic cells at 2 uM after 24 hrs by Annexin V-PE/7AAD staining based flow cytometry (reference value: 3.64%); assay type: functional
[13] = Stability of the compound in DMSO/deionized water post nanoparticle formation after 3 weeks; assay type: physicochemical; details: 504 h

Compound: C[C@H]1[C@H](C)CC[C@]2(C(=O)N3CCNCC3)CC[C@]3(C)C(=CC[C@@H]4[C@@]5(C)Cc6cn[nH]c6C(C)(C)[C@@H]5CC[C@]43C)[C@H]12
- Activity (HL-60 [1]): 19.1%
- inhibition of growth at 1.25 µM (HL-60 [2]): 66.4%
- Activity (HL-60 [3]): 76.5%
- inhibition of growth at 40 µM (HL-60 [4]): 94%
- inhibition of growth at 2.5 µM (HL-60 [5]): 86%
- IC50 (HL-60 [6]): 910 nM
- inhibition of growth at 20 µM (HL-60 [7]): 93.5%
- Activity (HL-60 [8]): 0.439%
- inhibition of growth at 10 µM (HL-60 [9]): 95%
- inhibition of growth at 0.63 µM (HL-60 [10]): 14.7%
- inhibition of growth at 5 µM (HL-60 [11]): 91.6%
- Activity (HL-60 [12]): 3.89%
- Stability [13]: Stable
